# Source: ChEMBL document CHEMBL2429791, “Preparation of asymmetric urea derivatives that target prostate-specific membrane antigen for SPECT imaging” (J Med Chem, 2013)
# Experiments:
# LNCaP [1] = experiment: Biodistribution in LNCAP cells in C.B.-17/Icr +/+ Jcl mouse xenografted with human LNCAP and PC3 cells at 25.9 MBq, iv after 30 mins; type: ADME, organism-based; details: in vivo, 0.5 h
# Outline: (§1)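 ¹²⁵I-labelled tracer given iv by tail vein to mice (22–24 g) bearing LNCaP (left shoulder) and PC-3 (right shoulder) xenografts of about 5–10 mm, grown from 1–5 × 10⁶ cells in 1:1 Matrigel. n=4 per time point; decapitated at 2 min, 30 min, 1, 3, 6 h. Tissues weighed and counted; uptake as %ID/g, mean ± SD.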
# Blood = experiment: Biodistribution in blood of C.B.-17/Icr +/+ Jcl mouse xenografted with human LNCAP and PC3 cells at 25.9 MBq, iv after 3 hrs; type: ADME, organism-based; details: in vivo; outline: as §1
# Nucleic Acid [2] = experiment: Ratio of drug level in human PC3 cells xenografted in C.B.-17/Icr +/+ Jcl mouse to muscle of C.B.-17/Icr +/+ Jcl mouse xenografted with human LNCAP and PC3 cells at 25.9 MBq, iv after 1 hr; type: ADME, organism-based; details: in vivo
# Outline: (§2)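 Mice (22–24 g) carried PC-3 (right shoulder) and LNCaP (left shoulder) tumors, raised by injecting 1–5 × 10⁶ cells in 1:1 PBS/Matrigel and used at about 5–10 mm diameter. [¹²⁵I]-tracer was given via the tail vein, n=4 per time point, and mice were decapitated at 2 min, 30 min, 1, 3 or 6 h. Tissues were weighed and γ-counted as %ID/g. Tumor/blood and tumor/muscle ratios were taken from %ID/g, mean ± SD.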
# Spleen [3] = experiment: Biodistribution in spleen of C.B.-17/Icr +/+ Jcl mouse xenografted with human LNCAP and PC3 cells at 25.9 MBq, iv after 2 mins; type: ADME, organism-based; details: in vivo
# Outline: (§3)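 Radioiodinated (¹²⁵I) tracer given by tail-vein injection to mice bearing LNCaP (left shoulder) and PC-3 (right shoulder) xenografts, 22–24 g, grown to about 5–10 mm. Groups of n=4 were decapitated at 2 min, 30 min, 1 h, 3 h or 6 h. Tissues were weighed and counted, and uptake was expressed as %ID/g (mean ± SD).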
# Thyroid gland [4] = experiment: Biodistribution in thyroid of C.B.-17/Icr +/+ Jcl mouse xenografted with human LNCAP and PC3 cells at 25.9 MBq, iv after 2 mins; type: ADME, organism-based; details: in vivo; outline: as §3
# Kidney = experiment: Biodistribution in kidney of C.B.-17/Icr […] Jcl mouse xenografted with human LNCAP and PC3 cells at 25.9 MBq, iv after 2 mins; type: ADME, organism-based; details: in vivo; outline: as §1
# Liver [5] = experiment: Drug excretion in C.B.-17/Icr […] Jcl mouse liver xenografted with human LNCAP and PC3 cells at 25.9 MBq, iv; type: ADME, organism-based; details: in vivo
# Serum = experiment: Drug degradation in C.B.-17/Icr +/+ Jcl mouse serum after 6 hrs; type: ADME, cell-free
# Outline: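 Serum came from heart blood of isoflurane-anesthetized male C.B.-17/Icr +/+ mice (20–22 g), centrifuged at 1,500 × g and stored at −80 °C. ¹²⁵I tracer was incubated in serum at 37 °C, then methanol was added. The sample was centrifuged at 5,000 × g, passed through a 0.45 μm filter, and analyzed by radio-HPLC for intact tracer versus degradation peaks.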
# Lung = experiment: Biodistribution in lung of C.B.-17/Icr +/+ Jcl mouse xenografted with human LNCAP and PC3 cells at 25.9 MBq, iv after 2 mins; type: ADME, organism-based; details: in vivo; outline: as §3
# Liver [6] = experiment: Biodistribution in liver of C.B.-17/Icr […] Jcl mouse xenografted with human LNCAP and PC3 cells at 25.9 MBq, iv after 2 mins; type: ADME, organism-based; details: in vivo; outline: as §1
# Spleen [7] = experiment: Biodistribution in spleen of C.B.-17/Icr +/+ Jcl mouse xenografted with human LNCAP and PC3 cells at 25.9 MBq, iv after 1 hr; type: ADME, organism-based; details: in vivo; outline: as §3
# LNCaP [8] = experiment: Biodistribution in LNCAP cells in C.B.-17/Icr +/+ Jcl mouse xenografted with human LNCAP and PC3 cells at 25.9 MBq, iv after 1 hr; type: ADME, organism-based; details: in vivo; outline: as §1
# Stomach = experiment: Biodistribution in stomach of C.B.-17/Icr +/+ Jcl mouse xenografted with human LNCAP and PC3 cells at 25.9 MBq, iv after 2 mins; type: ADME, organism-based; details: in vivo; outline: as §3
# Spleen [9] = experiment: Biodistribution in spleen of C.B.-17/Icr +/+ Jcl mouse xenografted with human LNCAP and PC3 cells at 25.9 MBq, iv after 3 hrs; type: ADME, organism-based; details: in vivo; outline: as §3
# LNCaP [10] = experiment: Biodistribution in LNCAP cells in C.B.-17/Icr +/+ Jcl mouse xenografted with human LNCAP and PC3 cells at 25.9 MBq, iv after 30 mins in presence of 2-PMPA; type: ADME, organism-based; details: in vivo, 0.5 h
# Outline: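 Blocking study: ¹²⁵I-labelled tracer coinjected iv by tail vein with 2-PMPA (50 mg/kg) in LNCaP/PC-3 xenograft-bearing mice (22–24 g). Mice decapitated 30 min after injection; tissues weighed and counted; uptake as %ID/g.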
# [11] = Ratio of drug level in human LNCAP cells xenografted in C.B.-17/Icr +/+ Jcl mouse to blood of C.B.-17/Icr +/+ Jcl mouse xenografted with human LNCAP and PC3 cells at 25.9 MBq, iv after 6 hrs; type: ADME, organism-based; details: LNCAP tumour xenograft relative to blood
# Outline: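 Tumor-to-blood and tumor-to-muscle ratios were calculated from %ID/g values in ¹²⁵I-tracer biodistribution in LNCaP/PC-3 xenografted mice. Tail-vein dosing, n=4 per time point, sacrifice at 2 min, 30 min, 1, 3 or 6 h.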
# Muscle tissue = experiment: Biodistribution in muscle of C.B.-17/Icr +/+ Jcl mouse xenografted with human LNCAP and PC3 cells at 25.9 MBq, iv after 2 mins; type: ADME, organism-based; details: in vivo; outline: as §3
# Thyroid gland [12] = experiment: Biodistribution in thyroid of C.B.-17/Icr +/+ Jcl mouse xenografted with human LNCAP and PC3 cells at 25.9 MBq, iv after 1 hr; type: ADME, organism-based; details: in vivo; outline: as §3
# PC-3 = experiment: Biodistribution in PC3 cells in C.B.-17/Icr +/+ Jcl mouse xenografted with human LNCAP and PC3 cells at 25.9 MBq, iv after 6 hrs; type: ADME, organism-based; details: in vivo; outline: as §1
# Nucleic Acid [13] = experiment: Ratio of drug level in human PC3 cells xenografted in C.B.-17/Icr +/+ Jcl mouse to muscle of C.B.-17/Icr +/+ Jcl mouse xenografted with human LNCAP and PC3 cells at 25.9 MBq, iv after 6 hrs; type: ADME, organism-based; details: in vivo; outline: as §2
# LNCaP [14] = experiment: Biodistribution in LNCAP cells in C.B.-17/Icr +/+ Jcl mouse xenografted with human LNCAP and PC3 cells at 25.9 MBq, iv after 6 hrs; type: ADME, organism-based; details: in vivo; outline: as §1
# Heart = experiment: Biodistribution in heart of C.B.-17/Icr +/+ Jcl mouse xenografted with human LNCAP and PC3 cells at 25.9 MBq, iv after 6 hrs; type: ADME, organism-based; details: in vivo; outline: as §1
# Intestine = experiment: Biodistribution in intestine of C.B.-17/Icr +/+ Jcl mouse xenografted with human LNCAP and PC3 cells at 25.9 MBq, iv after 2 mins; type: ADME, organism-based; details: in vivo; outline: as §1
# Nucleic Acid [15] = experiment: Ratio of drug level in human LNCAP cells to human PC3 cells xenografted in C.B.-17/Icr […] Jcl mouse at 25.9 MBq, iv after 2 mins; type: ADME, organism-based; details: in vivo
# Nucleic Acid [16] = experiment: Ratio of drug level in human LNCAP cells to human PC3 cells xenografted in C.B.-17/Icr […] Jcl mouse at 25.9 MBq, iv after 30 mins; type: ADME, organism-based; details: in vivo, 0.5 h
smiles,measurement,setting,value
O=C(O)CC[C@H](NC(=O)N[C@@H](CSC1CC(=O)N(CCCC[C@H](NC(=O)CNC(=O)c2cccc([125I])c2)C(=O)O)C1=O)C(=O)O)C(=O)O (stereo not given in full),Drug uptake,LNCaP [1],9.5 % ID/g
same,Drug uptake,Blood,0.7 % ID/g
same,Ratio,Nucleic Acid [2],1.6
same,Drug uptake,Spleen [3],12.5 % ID/g
same,Drug uptake,Thyroid gland [4],0.02 %ID
same,Drug uptake,Kidney,68.1 % ID/g
same,Drug excretion,Liver [5],Active
same,Stability,Serum,Stable
same,Drug uptake,Lung,6.8 % ID/g
same,Drug uptake,Liver [6],22.5 % ID/g
same,Drug uptake,Spleen [7],36.5 % ID/g
same,Drug uptake,LNCaP [8],7 % ID/g
same,Drug uptake,Stomach,0.7 %ID/g
same,Drug uptake,Spleen [9],16.1 % ID/g
same,Drug uptake,LNCaP [10],Not Active
same,Kp at 6 h,[11],13.3
same,Drug uptake,Muscle tissue,1.4 % ID/g
same,Drug uptake,Thyroid gland [12],0.01 %ID
same,Drug uptake,PC-3,0.2 % ID/g
same,Ratio,Nucleic Acid [13],2.1
same,Drug uptake,LNCaP [14],6.7 % ID/g
same,Drug uptake,Heart,0.4 % ID/g
same,Drug uptake,Intestine,3.6 % ID/g
same,Ratio,Nucleic Acid [15],1.5
same,Ratio,Nucleic Acid [16],10.1
